Test results published in ChEMBL document CHEMBL1159100, “Synthesis and antibacterial activity of benzyl-[3-(benzylamino-methyl)-cyclohexylmethyl]-amine derivatives” (Bioorg Med Chem Lett, 2010).
In brackets after ≈: the same amount, converted by molar mass.

Legend:
[1] = Toxicity in human RBC assessed as hemolytic activity at 512 ug/ml; format: cell-based, Erythrocyte; conditions: red blood cells (RBC), read-out: Activity
Summary of the method: (§1)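 Fresh human erythrocytes, 4% v/v in 35 mM phosphate buffer with 150 mM NaCl, incubated with test sample 1 h at 37 °C. After centrifugation, supernatant absorbance read at 414 nm. 0.1% Triton X-100 lysis taken as 100% hemolysis. Tested at concentrations up to 512 µg/mL.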

Pseudomonas aeruginosa = assay: Antimicrobial activity against Pseudomonas aeruginosa after 24 hrs by microdilution assay; format: functional
Summary of the method: (§2)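 NCCLS broth microdilution, final 100 µL. Bacteria grown in standard media to exponential phase. Compounds in 5% DMSO serially diluted; ~2–5 × 10^5 cells per well, 37 °C, 24 h, shaking 200 rpm. Growth read spectrophotometrically; percent survival relative to a drug-free 5% DMSO growth control; medium-only sterility control. MIC derived from survival data.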

Staphylococcus aureus = assay: Antimicrobial activity against Staphylococcus aureus after 24 hrs by microdilution assay; format: functional; summary of the method: as §2
Escherichia coli = assay: Antimicrobial activity against Escherichia coli after 24 hrs by microdilution assay; format: functional; summary of the method: as §2
[2] = test system: Staphylococcus epidermidis; assay: Antimicrobial activity against Staphylococcus epidermidis after 24 hrs by microdilution assay; format: functional; summary of the method: as §2
[3] = Toxicity in human RBC up to 512 ug/ml; format: cell-based; conditions: erythrocyte; summary of the method: as §1

| SMILES | hemolysis at 512 ug/ml [1] [%] | MIC (Pseudomonas aeruginosa) [µg/mL] | MIC (Staphylococcus aureus) [µg/mL] | MIC (Escherichia coli) [µg/mL] | MIC [2] [µg/mL] | Activity [3] |
| --- | --- | --- | --- | --- | --- | --- |
| CCCCc1ccc(CNCC2CCCC(CNCc3ccc(CCCC)cc3)C2)cc1 (configuration not stated) | 4 | 0.002 (≈ 0.0046 µM) | 0.004 (≈ 0.0092 µM) | 0.016 (≈ 0.0368 µM) | 0.004 (≈ 0.0092 µM) | – |
| CC(C)(C)c1ccc(CNCC2CCCC(CNCc3ccc(C(C)(C)C)cc3)C2)cc1 (configuration not stated) | 4 | 0.004 (≈ 0.0092 µM) | 0.016 (≈ 0.0368 µM) | 0.002 (≈ 0.0046 µM) | 0.008 (≈ 0.0184 µM) | – |
| Clc1ccc(CNCC2CCCC(CNCc3ccc(Cl)cc3)C2)cc1 (configuration not stated) | – | 0.032 (≈ 0.0818 µM) | 0.025 (≈ 0.0639 µM) | > 250 | 0.065 (≈ 0.166 µM) | Non-toxic |
| c1ccc(CNCC2CCCC(CNCc3ccccc3)C2)cc1 (configuration not stated) | – | > 250 | > 250 | > 250 | > 250 | – |
| Cc1ccc(CNCC2CCCC(CNCc3ccc(C)cc3)C2)cc1 (configuration not stated) | – | 0.5 (≈ 1.43 µM) | > 250 | > 250 | 1 (≈ 2.85 µM) | Non-toxic |
| Cc1cccc(CNCC2CCCC(CNCc3cccc(C)c3)C2)c1 (configuration not stated) | – | 1 (≈ 2.85 µM) | > 250 | > 250 | 1 (≈ 2.85 µM) | Non-toxic |
| Clc1cccc(CNCC2CCCC(CNCc3cccc(Cl)c3)C2)c1 (configuration not stated) | – | 0.125 (≈ 0.319 µM) | > 250 | > 250 | 0.25 (≈ 0.639 µM) | Non-toxic |
| Cc1ccc(CNCC2CCCC(CNCc3ccc(C)c(C)c3)C2)cc1C (configuration not stated) | – | 0.125 (≈ 0.33 µM) | > 250 | > 250 | > 250 | Non-toxic |
| Cc1cc(C)cc(CNCC2CCCC(CNCc3cc(C)cc(C)c3)C2)c1 (configuration not stated) | – | 1 (≈ 2.64 µM) | > 250 | > 250 | 0.25 (≈ 0.66 µM) | Non-toxic |
| Cc1ccc(C)c(CNCC2CCCC(CNCc3cc(C)ccc3C)C2)c1 (configuration not stated) | – | > 250 | > 250 | > 250 | > 250 | – |
| Cc1ccc(CNCC2CCCC(CNCc3ccc(C)cc3C)C2)c(C)c1 (configuration not stated) | – | > 250 | > 250 | > 250 | > 250 | – |
| Fc1ccc(CNCC2CCCC(CNCc3ccc(F)cc3)C2)cc1 (configuration not stated) | – | > 250 | > 250 | > 250 | > 250 | – |
| Fc1cccc(CNCC2CCCC(CNCc3cccc(F)c3)C2)c1 (configuration not stated) | – | > 250 | > 250 | > 250 | > 250 | – |
| O=[N+]([O-])c1cccc(CNCC2CCCC(CNCc3cccc([N+](=O)[O-])c3)C2)c1 (configuration not stated) | – | > 250 | 0.02 (≈ 0.0485 µM) | > 250 | > 250 | – |
| CCc1ccc(CNCC2CCCC(CNCc3ccc(CC)cc3)C2)cc1 (configuration not stated) | 0.5 | 0.125 (≈ 0.33 µM) | > 250 | > 250 | 0.25 (≈ 0.66 µM) | – |
| CC(C)c1ccc(CNCC2CCCC(CNCc3ccc(C(C)C)cc3)C2)cc1 (configuration not stated) | 4 | 0.125 (≈ 0.307 µM) | > 250 | > 250 | 0.125 (≈ 0.307 µM) | – |
| Brc1cccc(CNCC2CCCC(CNCc3cccc(Br)c3)C2)c1 (configuration not stated) | – | 0.125 (≈ 0.26 µM) | > 250 | > 250 | 0.125 (≈ 0.26 µM) | Non-toxic |
| Brc1ccc(CNCC2CCCC(CNCc3ccc(Br)cc3)C2)cc1 (configuration not stated) | – | 0.032 (≈ 0.0666 µM) | > 250 | > 250 | 0.125 (≈ 0.26 µM) | Non-toxic |
| Clc1cccc(Cl)c1CNCC1CCCC(CNCc2c(Cl)cccc2Cl)C1 (configuration not stated) | – | > 250 | > 250 | > 250 | > 250 | Non-toxic |
| CCCc1ccc(CNCC2CCCC(CNCc3ccc(CCC)cc3)C2)cc1 (configuration not stated) | 4 | 0.016 (≈ 0.0393 µM) | > 250 | 0.016 (≈ 0.0393 µM) | 0.016 (≈ 0.0393 µM) | – |
| Cc1ccccc1CNCC1CCCC(CNCc2ccccc2C)C1 (configuration not stated) | – | > 250 | > 250 | > 250 | > 250 | Non-toxic |
| CN(C)[C@@H]1C(O)=C(C(N)=O)C(=O)[C@@]2(O)C(O)=C3C(=O)c4c(O)cccc4[C@@](C)(O)[C@H]3C[C@@H]12 [TETRACYCLINE] | – | – | 0.01 (≈ 0.0225 µM) | 0.001 (≈ 0.00225 µM) | 0.02 (≈ 0.045 µM) | – |
